Source: ChEMBL document CHEMBL1629465, “Efficient synthesis of novel 1,2,4-triazole fused acyclic and 21-28 membered macrocyclic and/or lariat macrocyclic oxaazathia crown compounds with potential antimicrobial activity” (2010)

Tested on: Pseudomonas aeruginosa
Test: Antimicrobial activity against Pseudomonas aeruginosa RCMB 102002 at 5 mg/ml by agar diffusion technique
Type: functional
Conditions: read-out: DIZ
Summary of the method: (§1)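 Agar well diffusion. Test compounds and reference standard drugs were diluted to 5.0, 2.5 and 1.0 mg/mL and applied to 0.6 cm wells. Inhibition zone beyond the control was scored as 0 (no inhibition), + (0.1–0.5 cm), ++ (0.6–1.0 cm) or +++ (1.0–1.5 cm).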

Structure (SMILES)	zone of inhibition at 5000 µg/mL
C1=N\n2c(nnc2-c2cccnc2)SCCCCSc2nnc(-c3cccnc3)n2/N=C\c2ccccc2OCCOCCOCCOc2ccccc2/1	1 mm
OC1COc2ccccc2/C=N\n2c(nnc2-c2cccnc2)SCCCSc2nnc(-c3cccnc3)n2/N=C\c2ccccc2OC1	0 mm

Tested on: Staphylococcus aureus
Test: Antimicrobial activity against Staphylococcus aureus RCMB 106001 at 2.5 mg/ml by agar diffusion technique
Type: functional
Conditions: read-out: DIZ
Summary of the method: as §1

Structure (SMILES)	zone of inhibition at 2500 µg/mL
C1=N\n2c(nnc2-c2cccnc2)SCCCCSc2nnc(-c3cccnc3)n2/N=C\c2ccccc2OCCOCCOCCOc2ccccc2/1	0 mm
OC1COc2ccccc2/C=N\n2c(nnc2-c2cccnc2)SCCCSc2nnc(-c3cccnc3)n2/N=C\c2ccccc2OC1	0 mm

Tested on: Candida albicans
Test: Antimicrobial activity against Candida albicans RCMB 005003 at 1 mg/ml by agar diffusion technique
Type: functional
Conditions: read-out: DIZ
Summary of the method: as §1

Structure (SMILES)	zone of inhibition at 1000 µg/mL
C1=N\n2c(nnc2-c2cccnc2)SCCCCSc2nnc(-c3cccnc3)n2/N=C\c2ccccc2OCCOCCOCCOc2ccccc2/1	0 mm
OC1COc2ccccc2/C=N\n2c(nnc2-c2cccnc2)SCCCSc2nnc(-c3cccnc3)n2/N=C\c2ccccc2OC1	0 mm

Tested on: Syncephalastrum racemosum
Test: Antimicrobial activity against Syncephalastrum racemosum RCMB 016001 at 2.5 mg/ml by agar diffusion technique
Type: functional
Conditions: read-out: DIZ
Summary of the method: as §1

Structure (SMILES)	zone of inhibition at 2500 µg/mL
C1=N\n2c(nnc2-c2cccnc2)SCCCCSc2nnc(-c3cccnc3)n2/N=C\c2ccccc2OCCOCCOCCOc2ccccc2/1	0 mm
OC1COc2ccccc2/C=N\n2c(nnc2-c2cccnc2)SCCCSc2nnc(-c3cccnc3)n2/N=C\c2ccccc2OC1	1 mm

Tested on: Escherichia coli
Test: Antimicrobial activity against Escherichia coli RCMB 103001 at 1 mg/ml by agar diffusion technique
Type: functional
Conditions: read-out: DIZ
Summary of the method: as §1

Structure (SMILES)	zone of inhibition at 1000 µg/mL
C1=N\n2c(nnc2-c2cccnc2)SCCCCSc2nnc(-c3cccnc3)n2/N=C\c2ccccc2OCCOCCOCCOc2ccccc2/1	0 mm
OC1COc2ccccc2/C=N\n2c(nnc2-c2cccnc2)SCCCSc2nnc(-c3cccnc3)n2/N=C\c2ccccc2OC1	0 mm

Tested on: Staphylococcus aureus
Test: Antimicrobial activity against Staphylococcus aureus RCMB 106001 at 5 mg/ml by agar diffusion technique
Type: functional
Conditions: read-out: DIZ
Summary of the method: as §1

Structure (SMILES)	zone of inhibition at 5000 µg/mL
C1=N\n2c(nnc2-c2cccnc2)SCCCCSc2nnc(-c3cccnc3)n2/N=C\c2ccccc2OCCOCCOCCOc2ccccc2/1	1 mm
OC1COc2ccccc2/C=N\n2c(nnc2-c2cccnc2)SCCCSc2nnc(-c3cccnc3)n2/N=C\c2ccccc2OC1	0 mm

Tested on: Penicillium italicum
Test: Antimicrobial activity against Penicillium italicum RCMB 001018 at 1 mg/ml by agar diffusion technique
Type: functional
Conditions: read-out: DIZ
Summary of the method: as §1

Structure (SMILES)	zone of inhibition at 1000 µg/mL
C1=N\n2c(nnc2-c2cccnc2)SCCCCSc2nnc(-c3cccnc3)n2/N=C\c2ccccc2OCCOCCOCCOc2ccccc2/1	0 mm
OC1COc2ccccc2/C=N\n2c(nnc2-c2cccnc2)SCCCSc2nnc(-c3cccnc3)n2/N=C\c2ccccc2OC1	0 mm

Tested on: Syncephalastrum racemosum
Test: Antimicrobial activity against Syncephalastrum racemosum RCMB 016001 at 1 mg/ml by agar diffusion technique
Type: functional
Conditions: read-out: DIZ
Summary of the method: as §1

Structure (SMILES)	zone of inhibition at 1000 µg/mL
C1=N\n2c(nnc2-c2cccnc2)SCCCCSc2nnc(-c3cccnc3)n2/N=C\c2ccccc2OCCOCCOCCOc2ccccc2/1	0 mm
OC1COc2ccccc2/C=N\n2c(nnc2-c2cccnc2)SCCCSc2nnc(-c3cccnc3)n2/N=C\c2ccccc2OC1	0 mm

Tested on: Staphylococcus aureus
Test: Antimicrobial activity against Staphylococcus aureus RCMB 106001 at 1 mg/ml by agar diffusion technique
Type: functional
Conditions: read-out: DIZ
Summary of the method: as §1

Structure (SMILES)	zone of inhibition at 1000 µg/mL
C1=N\n2c(nnc2-c2cccnc2)SCCCCSc2nnc(-c3cccnc3)n2/N=C\c2ccccc2OCCOCCOCCOc2ccccc2/1	0 mm
OC1COc2ccccc2/C=N\n2c(nnc2-c2cccnc2)SCCCSc2nnc(-c3cccnc3)n2/N=C\c2ccccc2OC1	0 mm

Tested on: Syncephalastrum racemosum
Test: Antimicrobial activity against Syncephalastrum racemosum RCMB 016001 at 5 mg/ml by agar diffusion technique
Type: functional
Conditions: read-out: DIZ
Summary of the method: as §1

Structure (SMILES)	zone of inhibition at 5000 µg/mL
C1=N\n2c(nnc2-c2cccnc2)SCCCCSc2nnc(-c3cccnc3)n2/N=C\c2ccccc2OCCOCCOCCOc2ccccc2/1	1 mm
OC1COc2ccccc2/C=N\n2c(nnc2-c2cccnc2)SCCCSc2nnc(-c3cccnc3)n2/N=C\c2ccccc2OC1	1 mm

Tested on: Bacillus subtilis
Test: Antimicrobial activity against Bacillus subtilis RCMB 101001 at 5 mg/ml by agar diffusion technique
Type: functional
Conditions: read-out: DIZ
Summary of the method: as §1

Structure (SMILES)	zone of inhibition at 5000 µg/mL
C1=N\n2c(nnc2-c2cccnc2)SCCCCSc2nnc(-c3cccnc3)n2/N=C\c2ccccc2OCCOCCOCCOc2ccccc2/1	0 mm
OC1COc2ccccc2/C=N\n2c(nnc2-c2cccnc2)SCCCSc2nnc(-c3cccnc3)n2/N=C\c2ccccc2OC1	6 mm

Tested on: Penicillium italicum
Test: Antimicrobial activity against Penicillium italicum RCMB 001018 at 5 mg/ml by agar diffusion technique
Type: functional
Conditions: read-out: DIZ
Summary of the method: as §1

Structure (SMILES)	zone of inhibition at 5000 µg/mL
C1=N\n2c(nnc2-c2cccnc2)SCCCCSc2nnc(-c3cccnc3)n2/N=C\c2ccccc2OCCOCCOCCOc2ccccc2/1	0 mm
OC1COc2ccccc2/C=N\n2c(nnc2-c2cccnc2)SCCCSc2nnc(-c3cccnc3)n2/N=C\c2ccccc2OC1	1 mm

Tested on: Escherichia coli
Test: Antimicrobial activity against Escherichia coli RCMB 103001 at 2.5 mg/ml by agar diffusion technique
Type: functional
Conditions: read-out: DIZ
Summary of the method: as §1

Structure (SMILES)	zone of inhibition at 2500 µg/mL
C1=N\n2c(nnc2-c2cccnc2)SCCCCSc2nnc(-c3cccnc3)n2/N=C\c2ccccc2OCCOCCOCCOc2ccccc2/1	1 mm
OC1COc2ccccc2/C=N\n2c(nnc2-c2cccnc2)SCCCSc2nnc(-c3cccnc3)n2/N=C\c2ccccc2OC1	0 mm

Tested on: Aspergillus fumigatus
Test: Antimicrobial activity against Aspergillus fumigatus RCMB 002008 at 1 mg/ml by agar diffusion technique
Type: functional
Conditions: read-out: DIZ
Summary of the method: as §1

Structure (SMILES)	zone of inhibition at 1000 µg/mL
C1=N\n2c(nnc2-c2cccnc2)SCCCCSc2nnc(-c3cccnc3)n2/N=C\c2ccccc2OCCOCCOCCOc2ccccc2/1	0 mm
OC1COc2ccccc2/C=N\n2c(nnc2-c2cccnc2)SCCCSc2nnc(-c3cccnc3)n2/N=C\c2ccccc2OC1	0 mm

Tested on: Bacillus subtilis
Test: Antimicrobial activity against Bacillus subtilis RCMB 101001 at 1 mg/ml by agar diffusion technique
Type: functional
Conditions: read-out: DIZ
Summary of the method: as §1

Structure (SMILES)	zone of inhibition at 1000 µg/mL
C1=N\n2c(nnc2-c2cccnc2)SCCCCSc2nnc(-c3cccnc3)n2/N=C\c2ccccc2OCCOCCOCCOc2ccccc2/1	0 mm
OC1COc2ccccc2/C=N\n2c(nnc2-c2cccnc2)SCCCSc2nnc(-c3cccnc3)n2/N=C\c2ccccc2OC1	1 mm

Tested on: Pseudomonas aeruginosa
Test: Antimicrobial activity against Pseudomonas aeruginosa RCMB 102002 at 2.5 mg/ml by agar diffusion technique
Type: functional
Conditions: read-out: DIZ
Summary of the method: as §1

Structure (SMILES)	zone of inhibition at 2500 µg/mL
C1=N\n2c(nnc2-c2cccnc2)SCCCCSc2nnc(-c3cccnc3)n2/N=C\c2ccccc2OCCOCCOCCOc2ccccc2/1	1 mm
OC1COc2ccccc2/C=N\n2c(nnc2-c2cccnc2)SCCCSc2nnc(-c3cccnc3)n2/N=C\c2ccccc2OC1	0 mm

Tested on: Escherichia coli
Test: Antimicrobial activity against Escherichia coli RCMB 103001 at 5 mg/ml by agar diffusion technique
Type: functional
Conditions: read-out: DIZ
Summary of the method: as §1

Structure (SMILES)	zone of inhibition at 5000 µg/mL
C1=N\n2c(nnc2-c2cccnc2)SCCCCSc2nnc(-c3cccnc3)n2/N=C\c2ccccc2OCCOCCOCCOc2ccccc2/1	1 mm
OC1COc2ccccc2/C=N\n2c(nnc2-c2cccnc2)SCCCSc2nnc(-c3cccnc3)n2/N=C\c2ccccc2OC1	0 mm

Tested on: Candida albicans
Test: Antimicrobial activity against Candida albicans RCMB 005003 at 2.5 mg/ml by agar diffusion technique
Type: functional
Conditions: read-out: DIZ
Summary of the method: as §1

Structure (SMILES)	zone of inhibition at 2500 µg/mL
C1=N\n2c(nnc2-c2cccnc2)SCCCCSc2nnc(-c3cccnc3)n2/N=C\c2ccccc2OCCOCCOCCOc2ccccc2/1	0 mm
OC1COc2ccccc2/C=N\n2c(nnc2-c2cccnc2)SCCCSc2nnc(-c3cccnc3)n2/N=C\c2ccccc2OC1	1 mm

Tested on: Candida albicans
Test: Antimicrobial activity against Candida albicans RCMB 005003 at 5 mg/ml by agar diffusion technique
Type: functional
Conditions: read-out: DIZ
Summary of the method: as §1

Structure (SMILES)	zone of inhibition at 5000 µg/mL
C1=N\n2c(nnc2-c2cccnc2)SCCCCSc2nnc(-c3cccnc3)n2/N=C\c2ccccc2OCCOCCOCCOc2ccccc2/1	0 mm
OC1COc2ccccc2/C=N\n2c(nnc2-c2cccnc2)SCCCSc2nnc(-c3cccnc3)n2/N=C\c2ccccc2OC1	1 mm

Tested on: Bacillus subtilis
Test: Antimicrobial activity against Bacillus subtilis RCMB 101001 at 2.5 mg/ml by agar diffusion technique
Type: functional
Conditions: read-out: DIZ
Summary of the method: as §1

Structure (SMILES)	zone of inhibition at 2500 µg/mL
C1=N\n2c(nnc2-c2cccnc2)SCCCCSc2nnc(-c3cccnc3)n2/N=C\c2ccccc2OCCOCCOCCOc2ccccc2/1	0 mm
OC1COc2ccccc2/C=N\n2c(nnc2-c2cccnc2)SCCCSc2nnc(-c3cccnc3)n2/N=C\c2ccccc2OC1	1 mm

Tested on: Penicillium italicum
Test: Antimicrobial activity against Penicillium italicum RCMB 001018 at 2.5 mg/ml by agar diffusion technique
Type: functional
Conditions: read-out: DIZ
Summary of the method: as §1

Structure (SMILES)	zone of inhibition at 2500 µg/mL
C1=N\n2c(nnc2-c2cccnc2)SCCCCSc2nnc(-c3cccnc3)n2/N=C\c2ccccc2OCCOCCOCCOc2ccccc2/1	0 mm
OC1COc2ccccc2/C=N\n2c(nnc2-c2cccnc2)SCCCSc2nnc(-c3cccnc3)n2/N=C\c2ccccc2OC1	1 mm

Tested on: Aspergillus fumigatus
Test: Antimicrobial activity against Aspergillus fumigatus RCMB 002008 at 2.5 mg/ml by agar diffusion technique
Type: functional
Conditions: read-out: DIZ
Summary of the method: as §1

Structure (SMILES)	zone of inhibition at 2500 µg/mL
C1=N\n2c(nnc2-c2cccnc2)SCCCCSc2nnc(-c3cccnc3)n2/N=C\c2ccccc2OCCOCCOCCOc2ccccc2/1	0 mm
OC1COc2ccccc2/C=N\n2c(nnc2-c2cccnc2)SCCCSc2nnc(-c3cccnc3)n2/N=C\c2ccccc2OC1	0 mm

Tested on: Aspergillus fumigatus
Test: Antimicrobial activity against Aspergillus fumigatus RCMB 002008 at 5 mg/ml by agar diffusion technique
Type: functional
Conditions: read-out: DIZ
Summary of the method: as §1

Structure (SMILES)	zone of inhibition at 5000 µg/mL
C1=N\n2c(nnc2-c2cccnc2)SCCCCSc2nnc(-c3cccnc3)n2/N=C\c2ccccc2OCCOCCOCCOc2ccccc2/1	0 mm
OC1COc2ccccc2/C=N\n2c(nnc2-c2cccnc2)SCCCSc2nnc(-c3cccnc3)n2/N=C\c2ccccc2OC1	0 mm

Tested on: Pseudomonas aeruginosa
Test: Antimicrobial activity against Pseudomonas aeruginosa RCMB 102002 at 1 mg/ml by agar diffusion technique
Type: functional
Conditions: read-out: DIZ
Summary of the method: as §1

Structure (SMILES)	zone of inhibition at 1000 µg/mL
C1=N\n2c(nnc2-c2cccnc2)SCCCCSc2nnc(-c3cccnc3)n2/N=C\c2ccccc2OCCOCCOCCOc2ccccc2/1	0 mm
OC1COc2ccccc2/C=N\n2c(nnc2-c2cccnc2)SCCCSc2nnc(-c3cccnc3)n2/N=C\c2ccccc2OC1	0 mm
